Source: ChEMBL document CHEMBL1158990, “New cytotoxic lupane lactones from Kokoona ochracea” (1991)
In brackets after ≈: the same amount, converted by molar mass.

Experiments:
Format in all cases: functional
P388 = assay: Cytotoxicity against mouse P388 cells after 48 hrs; conditions: P388, 48 h, read-out: ED50 (the source's name)
Procedure, shortened: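 Cultured murine P-388 leukemia cells were treated with compound for 48 h. The read-out is cell growth inhibition, and ED50 in µg/ml is the concentration producing 50% inhibition.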

[1] = Cytotoxicity against human UISO-BCA1 cells after 72 hrs; conditions: UISO-BCA1, 72 h, read-out: ED50 (the source's name)
Procedure, shortened: (§1)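 In vitro growth-inhibition assay with a 72 h compound exposure. ED50 in µg/ml is the concentration that inhibits cell growth by 50%.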

[2] = Cytotoxicity against human UISO-COL2 cells after 72 hrs; conditions: UISO-COL2, 72 h, read-out: ED50 (the source's name); procedure, shortened: as §1
[3] = Cytotoxicity against human KB3 cells after 72 hrs; conditions: KB3, 72 h, read-out: ED50 (the source's name); procedure, shortened: as §1
[4] = Cytotoxicity against human KBV1 cells after 72 hrs; conditions: KB-V1, 72 h, read-out: ED50 (the source's name)
HT-1080 = assay: Cytotoxicity against human HT1080 cells after 72 hrs; conditions: HT-1080, 72 h, read-out: ED50 (the source's name); procedure, shortened: as §1
[5] = Cytotoxicity against human UISO-MEL2 cells after 72 hrs; conditions: UISO-MEL2, 72 h, read-out: ED50 (the source's name); procedure, shortened: as §1
[6] = Cytotoxicity against human UISO-LUC1 cells after 72 hrs; conditions: UISO-LUC1, 72 h, read-out: ED50 (the source's name); procedure, shortened: as §1

Structure (SMILES) | EC50 (P388) | EC50 [1] | EC50 [2] | EC50 [3] | EC50 [4] | EC50 (HT-1080) | EC50 [5] | EC50 [6]
CC1(C)C(=O)CC[C@]2(C)[C@H]3CC[C@H]4[C@@H]5[C@H]6[C@@H](C[C@]5(C)CC[C@@]4(C)[C@]3(C)CC[C@@H]12)OC(=O)[C@@]61CO1 | 7.8 µg/mL (≈ 16.6 µM) | > 20 µg/mL | > 20 µg/mL | 5.2 µg/mL (≈ 11.1 µM) | > 20 µg/mL | > 20 µg/mL | > 20 µg/mL | > 20 µg/mL
C=C1C(=O)O[C@@H]2C[C@]3(C)CC[C@]4(C)[C@H](CC[C@@H]5[C@@]6(C)CCC(=O)C(C)(C)[C@@H]6CC[C@]54C)[C@H]3[C@H]12 [OCHRACEOLIDE A] | 0.26 µg/mL (≈ 0.574 µM) | 10 µg/mL (≈ 22.1 µM) | 6.8 µg/mL (≈ 15 µM) | 2.7 µg/mL (≈ 5.96 µM) | > 20 µg/mL | 9.6 µg/mL (≈ 21.2 µM) | 8.3 µg/mL (≈ 18.3 µM) | 12 µg/mL (≈ 26.5 µM)
C=C1C(=O)O[C@@H]2C[C@]3(C)CC[C@]4(C)[C@@H](CC[C@@H]5[C@@]6(C)CCC(=O)C(C)(C)[C@@H]6C(=O)C[C@]54C)[C@@H]3[C@H]12 [OCHRACEOLIDE C] | 0.53 µg/mL (≈ 1.14 µM) | 4.5 µg/mL (≈ 9.64 µM) | 9.2 µg/mL (≈ 19.7 µM) | 5.5 µg/mL (≈ 11.8 µM) | > 20 µg/mL | 8.6 µg/mL (≈ 18.4 µM) | 8.3 µg/mL (≈ 17.8 µM) | 12 µg/mL (≈ 25.7 µM)
